{
  "source": "PubChem BioAssay AID463077",
  "about": "(The Scripps Research Institute Molecular Screening Center, 2010)",
  "target": "Casein kinase I isoform delta (Homo sapiens) (UniProt P48730)",
  "sequence (P48730 whole entry, looked up, canonical isoform)": "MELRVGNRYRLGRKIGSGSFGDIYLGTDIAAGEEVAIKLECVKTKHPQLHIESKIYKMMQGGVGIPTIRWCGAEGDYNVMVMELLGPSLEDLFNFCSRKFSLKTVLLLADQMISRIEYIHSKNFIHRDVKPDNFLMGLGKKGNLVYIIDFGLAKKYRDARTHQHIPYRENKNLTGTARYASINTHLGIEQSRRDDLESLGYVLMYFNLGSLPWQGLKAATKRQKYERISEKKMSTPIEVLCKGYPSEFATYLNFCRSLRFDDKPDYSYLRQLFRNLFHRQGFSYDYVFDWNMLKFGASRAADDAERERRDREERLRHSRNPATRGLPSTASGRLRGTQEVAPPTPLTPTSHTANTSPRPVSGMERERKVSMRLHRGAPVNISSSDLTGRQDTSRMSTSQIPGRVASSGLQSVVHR",
  "assay": "CK1d kinase inhibitors, late-stage follow-up, biochemical, radioactive 33P-ATP, purified kinase, powder samples (AID 463077)",
  "settings": "33P-ATP filter-binding, CK1tide",
  "summary_of_the_method": "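Test system: Purified human casein kinase 1 delta (CK1d) enzyme | Buffer or medium: pH 7.5 HEPES buffer with 1% DMSO | Dosing: 10-point threefold dilution series from nominal 50 µM top dose | Incubation: Kinase reaction run 120 min at room temperature | Detection: 33P incorporation by filter binding | Evaluation: IC50 from radioactivity ratio versus concentration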",
  "note": "Activity calls are given as the source filed them.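 How the source made its calls: active means compounds whose half-inhibition concentration IC50 on CK1 delta kinase is at most 1 µM; inactive means the rest.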",
  "data": [
    {"smiles": "Fc1ccc2nc(CNc3nc(N4CCOCC4)nc4c3ncn4-c3ccsc3)[nH]c2c1", "values": [
      {"measurement": "IC50", "value": 50, "unit": "nM"}
    ]},
    {"smiles": "CCOC(=O)c1cccc2[nH]c(CNc3nc(N4CCOCC4)nc4c3ncn4-c3ccsc3)nc12", "values": [
      {"measurement": "IC50", "value": 361, "unit": "nM"}
    ]},
    {"smiles": "c1ccc2cc3[nH]c(CNc4nc(N5CCOCC5)nc5c4ncn5-c4ccsc4)nc3cc2c1", "values": [
      {"measurement": "IC50", "value": 129, "unit": "nM"}
    ]},
    {"smiles": "c1ccc2[nH]c(CNc3nc(N4CCOCC4)nc4c3ncn4-c3ccsc3)nc2c1", "values": [
      {"measurement": "IC50", "value": 161, "unit": "nM"}
    ]},
    {"smiles": "Cc1ccnc(NC(=O)CCCOc2cc(=O)n(C)c3ccccc23)c1", "values": [
      {"measurement": "IC50", "value": "inactive"}
    ]},
    {"smiles": "FC(F)(F)c1cccc2[nH]c(CNc3nc(N4CCOCC4)nc4c3ncn4-c3ccsc3)nc12", "values": [
      {"measurement": "IC50", "value": 128, "unit": "nM"}
    ]},
    {"smiles": "FC(F)(F)c1ccc2nc(CNc3nc(N4CCOCC4)nc4c3ncn4-c3ccsc3)[nH]c2c1", "values": [
      {"measurement": "IC50", "value": 13, "unit": "nM"}
    ]},
    {"smiles": "O=[N+]([O-])c1ccc2nc(CNc3nc(N4CCOCC4)nc4c3ncn4-c3ccsc3)[nH]c2c1", "values": [
      {"measurement": "IC50", "value": 21, "unit": "nM"}
    ]},
    {"smiles": "N#Cc1ccc2nc(CNc3nc(N4CCOCC4)nc4c3ncn4-c3ccsc3)[nH]c2c1", "values": [
      {"measurement": "IC50", "value": 11, "unit": "nM"}
    ]},
    {"smiles": "CC(C)n1cnc2c(NCc3nc4c([N+](=O)[O-])cccc4[nH]3)nc(N3CCOCC3)nc21", "values": [
      {"measurement": "IC50", "value": 815, "unit": "nM"}
    ]},
    {"smiles": "O=[N+]([O-])c1cccc2[nH]c(CNc3nc(N4CCOCC4)nc4c3ncn4-c3ccsc3)nc12", "values": [
      {"measurement": "IC50", "value": 49, "unit": "nM"}
    ]},
    {"smiles": "COc1ccc2nc(CNc3nc(N4CCOCC4)nc4c3ncn4-c3ccsc3)[nH]c2c1", "values": [
      {"measurement": "IC50", "value": 17, "unit": "nM"}
    ]},
    {"smiles": "Clc1ccc2nc(CNc3nc(N4CCOCC4)nc4c3ncn4-c3ccsc3)[nH]c2c1", "values": [
      {"measurement": "IC50", "value": 105, "unit": "nM"}
    ]}
  ]
}
